Assay results gathered from unrelated publications.
pEC50, pIC50, pKd: −log10 of the molar value.
CSF1R: Macrophage colony-stimulating factor 1 receptor (CSF1R, Homo sapiens, UniProt P07333)
Tumor necrosis factor receptor superfamily member 9: Tumor necrosis factor receptor superfamily member 9 (Homo sapiens, UniProt Q07011)

CC(C)C[C@H](NC(=O)[C@H](Cc1ccccc1)NC(=O)[C@H](Cc1ccc(O)cc1)NC(=O)CNC(=O)[C@H](CCCNC(=N)N)NC(=O)[C@H](CO)NC(=O)[C@H](CCC(N)=O)NC(=O)[C@H](CO)NC(=O)[C@H](C)NC(=O)[C@H](Cc1ccccc1)NC(=O)[C@@H]1CCCN1C(=O)[C@H](CO)NC(=O)[C@H](CCC(N)=O)NC(=O)[C@H](Cc1ccccc1)NC(=O)[C@H](CCC(=O)O)NC(=O)[C@H](CCC(=O)O)NC(=O)[C@H](CC(=O)O)NC(=O)[C@@H](NC(=O)[C@H](CCCNC(=N)N)NC(=O)[C@@H](N)Cc1ccccc1)C(C)C)C(=O)N[C@@H](Cc1ccccc1)C(=O)N[C@@H](CCCNC(=N)N)C(=O)N1CCC[C@H]1C(=O)N[C@@H](CCCNC(=N)N)C(=O)N[C@@H](CC(N)=O)C(N)=O  pEC50 (Neuromedin-U receptor 2 (NMUR2, Homo sapiens, UniProt Q9GZQ4); inositol phosphate, agonist, TR-FRET): 9.77
c1cncc(-c2cccc(Nc3nccc(NC4CCCCC4)n3)c2)c1  pKd (CSF1R; binding, competition with immobilised ligand): 6.23
COc1ccc(OC(=O)N(CC(=O)O)Cc2ccc(OCCc3nc(-c4ccccc4)oc3C)cc2)cc1  pEC50 (Peroxisome proliferator-activated receptor alpha (PPARA, Homo sapiens, UniProt Q07869); reporter gene, agonist, luciferase): 5.19
CC#CC(=O)N1CC[C@@H](n2cc(-c3ccc(Oc4c(F)cccc4F)cc3)c3c(N)n[nH]c(=O)c32)C1  pKd (Tyrosine-protein kinase JAK3 (JAK3, Homo sapiens, UniProt P52333); binding, competition with immobilised ligand): < 5.52
CCCC[C@@H]1NC(=O)[C@H](Cc2ccc(O)cc2)NC(=O)[C@@H]2CCCN2C(=O)[C@H](CC(=O)O)NC(=O)[C@H](C)NC(=O)[C@H](Cc2ccccc2)NC(=O)[C@@H]2CSCCC(=O)N3CN(CN(C3)C(=O)CCSC[C@@H](C(=O)N[C@@H](CNC(=O)CCc3cn(CCOCCOCCOCCOCCOCCOCCOCCOCCOCCOCCOCCOCCC(=O)NCCC(=O)N(C)CC(=O)N(C)CC(=O)N(C)CC(=O)N(C)CC(=O)N(C)CC(=O)N(C)CC(=O)N(C)CC(=O)N(C)CC(=O)N(C)CC(=O)N(C)CC(=O)NCCCC[C@@H]4NC(=O)[C@H](Cc5cccc6ccccc56)NC(=O)[C@@H]5CCCN5C(=O)[C@@H](NC(C)=O)CSCCC(=O)N5CN6CN(C5)C(=O)CCSC[C@H](NC4=O)C(=O)N[C@@H](CCSC)C(=O)N[C@@H](CCCCNC(=N)N)C(=O)N[C@@H](CC(=O)O)C(=O)N[C@@H](Cc4c[nH]c5ccccc45)C(=O)N[C@@H](CO)C(=O)N[C@@H]([C@@H](C)O)C(=O)N4CCC[C@H]4C(=O)N4C[C@H](O)C[C@H]4C(=O)N[C@@H](Cc4c[nH]c5ccccc45)C(=O)N[C@H](C(N)=O)CSCCC6=O)nn3)C(N)=O)NC1=O)C(=O)CCSC[C@H](NC(C)=O)C(=O)N[C@@H](CC(C)(C)C)C(=O)N1CCC[C@H]1C(=O)N[C@@H](CCC(=O)O)C(=O)N[C@H](C)C(=O)N1CCC[C@H]1C(=O)N[C@@H](Cc1ccc(O)cc1)C(=O)N2  pKd (Tumor necrosis factor receptor superfamily member 9; binding, SPR): 8.29
Cc1cnc(-c2ccc(-c3ccc(NC(=O)Nc4c(F)cc(F)cc4F)cc3F)c3c2C(=O)NC3)[nH]1  pKd (CSF1R; binding, competition with immobilised ligand): 9.00
Cc1cc2nc3c(=O)[nH]c(=O)nc-3n(C[C@H](O)[C@H](O)[C@H](O)COP(=O)(O)OP(=O)(O)OC[C@H]3O[C@@H](n4cnc5c(N)ncnc54)[C@H](O)[C@@H]3O)c2cc1C  pKd (Heat shock protein beta-1 (HSPB1, Homo sapiens, UniProt P04792); binding; lysate): 6.80
CCCC[C@@H]1NC(=O)[C@H](Cc2ccc(O)cc2)NC(=O)[C@@H]2CCCN2C(=O)[C@H](CC(=O)O)NC(=O)[C@H](C)NC(=O)[C@H](Cc2ccccc2)NC(=O)[C@@H]2CSCCC(=O)N3CN(CN(C3)C(=O)CCSC[C@@H](C(=O)N[C@@H](C)C(N)=O)NC1=O)C(=O)CCSC[C@H](NC(C)=O)C(=O)N[C@@H](CC(C)(C)C)C(=O)N1CCC[C@H]1C(=O)N[C@@H](CCC(=O)O)C(=O)N[C@H](CCCCNC(=O)CCc1cn(CC(=O)N[C@H]3CSCCC(=O)N4CN5CN(C4)C(=O)CCSC[C@H](NC(=O)[C@@H](CC(=O)O)NC(=O)[C@H](Cc4cccc6ccccc46)NC(=O)[C@@H]4CCCN4C3=O)C(=O)N[C@@H](CCSC)C(=O)N[C@@H](CCCCNC(=N)N)C(=O)N[C@@H](CC(=O)O)C(=O)N[C@@H](Cc3c[nH]c4ccccc34)C(=O)N[C@@H](CO)C(=O)N[C@@H]([C@@H](C)O)C(=O)N3CCC[C@H]3C(=O)N3C[C@H](O)C[C@H]3C(=O)N[C@@H](Cc3c[nH]c4ccccc34)C(=O)N[C@H](C(N)=O)CSCCC5=O)nn1)C(=O)N1CCC[C@H]1C(=O)N[C@@H](Cc1ccc(O)cc1)C(=O)N2  pKd (Tumor necrosis factor receptor superfamily member 9; binding, SPR): 8.05
CNC(=O)c1cc2c(Oc3ccc(NC(=O)C4(C(=O)Nc5ccc(F)cc5)CC4)cc3)ccnc2cc1OC  pIC50 (Hepatocyte growth factor receptor (MET, Homo sapiens, UniProt P08581); enzyme activity, inhibitor, TR-FRET): 7.79
